Activity data for twelve molecules are collected here from ChEMBL document CHEMBL1138913, “Synthesis, structure analysis, and antitumor activity of 3,6-disubstituted-1,4-dihydro-1,2,4,5-tetrazine derivatives” (2006).

Type in all cases: functional
The subject of test [1] is A549. Kind of test: Antiproliferative activity against human A549 cell line at 10 umol/L by SRB method. Summed up: (§1)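 Growth inhibition of A-549 and BEL-7402 cells was measured in vitro by sulforhodamine B (SRB) staining. Compounds were tested across five tenfold concentrations from 10^-4 to 10^-8 mol/L, and each value is reported as the percent inhibition ratio of cell growth at that concentration.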

The subject of test [2] is A549. Kind of test: Antiproliferative activity against human A549 cell line at 100 umol/L by SRB method. Summed up: as §1
The subject of test [3] is P388. Kind of test: Antiproliferative activity against mouse P388 cell line at 10 umol/L by MTT method. The gist of the method:
(§2)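 P-388 and HL-60 cells were tested in vitro by MTT assay over five tenfold concentrations from 10^-4 to 10^-8 mol/L. Each value is the percent inhibition ratio of cancer cell growth at that concentration.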

Test [4] deals with A549. Put plainly: Antiproliferative activity against human A549 cell line at 0.1 umol/L by SRB method. The gist of the method:
as §1

The test system of test [5] is A549. Kind of test: Antiproliferative activity against human A549 cell line at 0.01 umol/L by SRB method. Summed up: as §1
In test [6] the test system is P388. Kind of test: Antiproliferative activity against mouse P388 cell line at 0.1 umol/L by MTT method. Summed up:
as §2

For test [7], the system named is P388. Kind of test: Antiproliferative activity against mouse P388 cell line at 1 umol/L by MTT method. Summed up: as §2
Test [8] concerns P388. Put plainly: Antiproliferative activity against mouse P388 cell line at 0.01 umol/L by MTT method. Summed up: as §2
For test [9], the system named is A549. Put plainly: Antiproliferative activity against human A549 cell line at 1 umol/L by SRB method. The gist of the method:
as §1

Test [10] deals with P388. Kind of test: Antiproliferative activity against mouse P388 cell line at 100 umol/L by MTT method. Summed up: as §2
The subject of test [11] is HL-60. Kind of test: Antiproliferative activity against human HL60 cell line at 0.01 umol/L by MTT method. Summed up: as §2
The subject of test [12] is Bel-7402. Put plainly: Antiproliferative activity against human BEL-7402 cell line at 100 umol/L by SRB method. The gist of the method:
as §1

In test [13] the test system is HL-60. Kind of test: Antiproliferative activity against human HL60 cell line at 10 umol/L by MTT method. The gist of the method:
as §2

Test [14] has as its system HL-60. Put plainly: Antiproliferative activity against human HL60 cell line at 1 umol/L by MTT method. Summed up:
as §2

Test [15] relates to HL-60. Put plainly: Antiproliferative activity against human HL60 cell line at 0.1 umol/L by MTT method. The gist of the method: as §2
Test [16] has as its system Bel-7402. Kind of test: Antiproliferative activity against human BEL-7402 cell line at 1 umol/L by SRB method. Summed up: as §1
The test system of test [17] is Bel-7402. Kind of test: Antiproliferative activity against human BEL-7402 cell line at 0.1 umol/L by SRB method. The gist of the method: as §1
In test [18] the test system is HL-60. Kind of test: Antiproliferative activity against human HL60 cell line at 100 umol/L by MTT method. The gist of the method:
as §2

Test [19] concerns Bel-7402. Kind of test: Antiproliferative activity against human BEL-7402 cell line at 0.01 umol/L by SRB method. The gist of the method:
as §1

The subject of test [20] is Bel-7402. Put plainly: Antiproliferative activity against human BEL-7402 cell line at 10 umol/L by SRB method. The gist of the method:
as §1

With `FC(F)(F)c1ccc(C2=NN=C(c3ccc(C(F)(F)F)cc3)NN2)cc1`, the Activity amounted to 22% in the test on A549 [1]; 70.3% in the test on A549 [2]; 36.9% in the test with P388 [3]; 0% in the test with A549 [4]; 0% in the test with A549 [5]; 13.8% in the test on P388 [6]. Besides, the Activity in the test with P388 [7] amounted to 15.2%; with P388 [8], 9.1%; in the test on A549 [9] it was 0%; with P388 [10] it was 47.7%.
With `Oc1ccc(Cl)cc1-c1nnc(-c2cc(Cl)ccc2O)nn1`, the Activity with A549 [1] is recorded as 62.3%; in the test on A549 [2], 7.6%; in the test on P388 [3] it was 90.7%; in the test on A549 [4] it was 0%; with A549 [5], 0%; with P388 [6] it was 88%. Further, the Activity in the test on P388 [7] amounted to 91.2%; with P388 [8] it was 82.8%; in the test with A549 [9] it was 16.4%; with P388 [10], 92.5%.
For `Clc1ccc(-c2nnc(-c3ccc(Cl)cc3)nn2)cc1`, the Activity in the test on HL-60 [11] came out at 0%; in the test with Bel-7402 [12], 27.4%; in the test with HL-60 [13], 12.2%; in the test with A549 [1], 35.1%; in the test on A549 [2] it was 52.3%; in the test with P388 [3], 0%. Further, the Activity is reported as 19.4% in the test with A549 [4]; 0% in the test with HL-60 [14]; 4% in the test with HL-60 [15]; 0% in the test with Bel-7402 [16]; 0% in the test with Bel-7402 [17]; 16.1% in the test on A549 [5]. The Activity in the test with HL-60 [18] is reported as 66.7%; in the test on P388 [6], 0%; in the test on P388 [7], 0%; in the test on P388 [8] it was 0%; in the test with A549 [9], 29%; with P388 [10], 0%. Moreover, the Activity in the test on Bel-7402 [19] is 3.4%; in the test on Bel-7402 [20], 0.1%.
For the molecule `Cc1cccnc1C1=NN=C(c2ncccc2C)NN1`, the Activity in the test with HL-60 [11] came to 17.2%; with Bel-7402 [12], 94.9%; in the test with HL-60 [13], 13.6%; in the test with A549 [1], 3.6%; with A549 [2] it was 2.6%; in the test on P388 [3] it was 0%. Further, the Activity with A549 [4] worked out at 0%; in the test on HL-60 [14] it was 2.9%; with HL-60 [15], 2.6%; with Bel-7402 [16], 0%; in the test with Bel-7402 [17], 0%; in the test with A549 [5], 0%. Also, the Activity in the test with HL-60 [18] is listed as 96.3%; with P388 [6], 0%; in the test with P388 [7], 0%; in the test with P388 [8], 0%; with A549 [9], 0%; with P388 [10], 0%. The Activity in the test on Bel-7402 [19] is listed as 0%; with Bel-7402 [20], 8.3%.
`Cc1cccnc1-c1nnc(-c2ncccc2C)nn1`: the Activity in the test on HL-60 [11] is listed as 4.2%; with Bel-7402 [12], 93%; in the test on HL-60 [13] it was 96.6%; in the test on A549 [1] it was 9.8%; with A549 [2], 93.5%; in the test on P388 [3], 0%. Besides, the Activity in the test with A549 [4] is 0%; in the test with HL-60 [14], 7%; in the test with HL-60 [15], 9.1%; in the test on Bel-7402 [16] it was 0%; with Bel-7402 [17], 0%; in the test with A549 [5], 0%. The Activity with HL-60 [18] is recorded as 94.3%; with P388 [6] it was 0%; with P388 [7], 0%; in the test with P388 [8], 0%; with A549 [9] it was 0%; in the test on P388 [10] it was 34.9%. Moreover, the Activity in the test on Bel-7402 [19] worked out at 2.8%; in the test with Bel-7402 [20], 23.8%.
For the molecule `FC(F)(F)c1ccc(-c2nnc(-c3ccc(C(F)(F)F)cc3)nn2)cc1`, the Activity is listed as 0% in the test on HL-60 [11]; 21.3% with Bel-7402 [12]; 7% in the test with HL-60 [13]; 44.4% with A549 [1]; 51.5% in the test with A549 [2]; 2.5% in the test with P388 [3]. Also, the Activity in the test with A549 [4] stood at 19.5%; in the test with HL-60 [14], 5.8%; with HL-60 [15], 1.4%; with Bel-7402 [16], 0%; in the test with Bel-7402 [17], 0%; in the test with A549 [5], 9.7%. The Activity is given as 43.7% in the test on HL-60 [18]; 0% in the test on P388 [6]; 0% in the test on P388 [7]; 0% in the test on P388 [8]; 33% in the test with A549 [9]; 40.2% in the test with P388 [10]. The Activity with Bel-7402 [19] came to 0%; in the test on Bel-7402 [20], 12.6%.
Turning to `Clc1ccc(CC2=NNC(Cc3ccc(Cl)cc3)=NN2)cc1`, the Activity in the test on A549 [1] was found to be 17.8%; in the test on A549 [2], 64.5%; in the test on P388 [3] it was 15.5%; with A549 [4], 10.1%; in the test on A549 [5], 7.8%; in the test on P388 [6], 2.9%. The Activity was 4.4% in the test on P388 [7], 0% in the test with P388 [8], 3% in the test on A549 [9] and 48.8% with P388 [10].
Take `c1ccc(C2=NNC(c3ccccc3)=NN2)cc1`: the Activity in the test on HL-60 [11] worked out at 17.2%; with Bel-7402 [12], 54%; in the test on HL-60 [13] it was 16.1%; in the test on A549 [1] it was 67.2%; in the test with A549 [2], 55.8%; in the test on P388 [3], 69%. Further, the Activity in the test on A549 [4] was 10.2%; in the test on HL-60 [14], 2.9%; in the test on HL-60 [15], 2.6%; with Bel-7402 [16], 0%; in the test on Bel-7402 [17] it was 0%; with A549 [5], 0%. Also, the Activity in the test with HL-60 [18] stood at 82.1%; with P388 [6] it was 0%; in the test on P388 [7], 0%; in the test with P388 [8], 0%; in the test on A549 [9] it was 5.4%; in the test on P388 [10], 87.6%. Besides, the Activity worked out at 0% with Bel-7402 [19] and 14.3% in the test with Bel-7402 [20].
On to `c1ccc(-c2nnc(-c3ccccc3)nn2)cc1`, for which the Activity in the test with HL-60 [11] came out at 0%; with Bel-7402 [12], 41.7%; in the test with HL-60 [13], 16.4%; in the test with A549 [1], 9.5%; in the test with A549 [2] it was 60.4%; in the test with P388 [3] it was 0%. Also, the Activity with A549 [4] was 27.1%; in the test on HL-60 [14], 13.9%; with HL-60 [15], 13.9%; with Bel-7402 [16], 0%; in the test with Bel-7402 [17], 0%; in the test with A549 [5] it was 29.7%. Besides, the Activity with HL-60 [18] amounted to 35.1%; with P388 [6], 0%; in the test with P388 [7] it was 0%; in the test with P388 [8], 0%; in the test on A549 [9], 20.3%; in the test with P388 [10], 15.5%. Also, the Activity worked out at 0% with Bel-7402 [19] and 7.4% in the test on Bel-7402 [20].
`Clc1ccccc1-c1nnc(-c2ccccc2Cl)nn1` [CLOFENTEZINE]: the Activity with A549 [1] is given as 2.8%; in the test on A549 [2] it was 8.2%; in the test with P388 [3], 0%; in the test on A549 [4], 14.6%; in the test with A549 [5], 12.6%; with P388 [6] it was 0%. For the same molecule, the Activity in the test on P388 [7] is 0%; with P388 [8] it was 0%; in the test with A549 [9], 5.6%; with P388 [10], 0%.
With `Clc1ccc(C2=NN=C(c3ccc(Cl)cc3)NN2)cc1`, the Activity in the test with A549 [1] was 2%; in the test on A549 [2] it was 73.4%; with P388 [3], 51%; in the test on A549 [4], 0%; in the test on A549 [5] it was 7.1%; in the test on P388 [6] it was 19.4%. For the same molecule, the Activity with P388 [7] was determined as 36%; in the test with P388 [8] it was 4.9%; with A549 [9] it was 4.7%; in the test with P388 [10] it was 65.9%.
`Oc1ccc(Cl)cc1C1=NN=C(c2cc(Cl)ccc2O)NN1`: the Activity with A549 [1] is 80.3%; in the test with A549 [2] it was 65.3%; in the test with P388 [3] it was 0%; in the test on A549 [4], 0%; in the test on A549 [5], 0%; with P388 [6] it was 0%. Besides, the Activity came to 0% with P388 [7], 0% with P388 [8], 0% in the test with A549 [9] and 89% in the test on P388 [10].
